Measurements from different studies.
Compare with care: the assays were run in different laboratories.
Read-out: cell growth or viability

O=[N+]([O-])c1ccc(-c2nc3ccccc3n2Cc2ccccc2)cc1 — IC50 (human Rhabdomyosarcoma cell; MTT): 7.44 µM
Cc1ccc(C(=O)Nc2ccc(Oc3cc4cnn(C)c4cc3-c3cn[nH]c3)c(F)c2)c(=O)n1-c1ccc(F)cc1 — IC50 (MKN-45; ATP luminescence): 0.028 µM
c1cncc(-c2nc3ccccc3[nH]2)c1 — IC50 (human Rhabdomyosarcoma cell; MTT; 48 h): 87.7 µM
COCCCNC(=C\C(=O)/C=C/c1cccnc1)/C=C/c1cccnc1 — IC50 (CHO-K1; MTT; 72 h): 21.3 µM
CC(C)(C)Nc1c(-c2ccccc2N)nc2ccccn12 — IC50 (Vero; MTT; 48 h): 90 µM
Cn1nnc2c(-c3ccccc3)ncn2c1=O — IC50 (D54; resazurin; 7 days): 7 µM
O=C(/C=C(O)/C=C/c1cccs1)/C=C/c1c[nH]c2ccccc12 — IC50 (CHO-K1; SRB; 72 h): 11.1 µM
Cc1cc(Nc2ncc(Cl)c(Nc3ccccc3S(=O)(=O)C(C)C)n2)c(OC(C)C)cc1C1CCNCC1 — IC50 (Rh30; 72 h): 0.64 µM
COc1cccc2c1C(=O)c1c(O)c3c(c(O)c1C2=O)C[C@@](O)(C(=O)CO)C[C@@H]3O[C@H]1C[C@H](N)[C@H](O)[C@H](C)O1 — IC50 (CHO-K1; SRB; 72 h): 6.2 µM
Clc1ccc(-c2nc3ccccc3n2Cc2ccccc2)cc1Cl — IC50 (human Rhabdomyosarcoma cell; MTT): 42.8 µM
COc1cc(/C=C/C(=O)/C=C(O)/C=C/c2cccnc2)ccc1O — IC50 (CHO-K1; SRB; 72 h): 36.1 µM
CC(C)C[C@H](NC(=O)[C@H](Cc1ccccc1)NC(=O)c1cnccn1)B(O)O — IC50 (COR-L279; ATP luminescence): 0.0076 µM
COc1ccc(-c2nc3ccccc3[nH]2)cc1O — IC50 (human Rhabdomyosarcoma cell; MTT; 48 h): 53.1 µM
COc1cc(/C=C/C(=O)/C=C(O)/C=C/c2ccc[nH]2)ccc1O — IC50 (CHO-K1; SRB; 72 h): 49 µM
COc1ccccc1/C=C/CNCC(O)COc1ccc(C2CCCCC2)cc1 (stereo not shown) — IC50 (NCI-H1299; CCK-8; 72 h): 29.5 µM
CCOc1ccc(-c2nc3ccccc3[nH]2)cc1 — IC50 (human Rhabdomyosarcoma cell; MTT; 48 h): 25.1 µM
COc1cc(/C=C/c2cc(/C=C/c3cccc4cnccc34)[nH]n2)ccc1O — IC50 (CHO-K1; SRB; 72 h): 7.9 µM
COc1cc(Nc2nccc(-c3cnn4nc(OC)ccc34)n2)cc(C(F)(F)F)c1 — IC50 (SNU-840; ATP luminescence): 0.37 µM
Brc1ccc(Nc2nc(N/N=C\c3c[nH]c4ccccc34)nc(Nc3ccccc3)n2)cc1 — IC50 (SK-BR-3; SRB; 72 h): 12.2 µM
C=CCn1c(-c2ccc([N+](=O)[O-])cc2)nc2ccc(C)cc21 — IC50 (human Rhabdomyosarcoma cell; MTT): 86 µM
O=C(/C=C(O)/C=C/c1c[nH]c2ccccc12)/C=C/c1c[nH]c2ccccc12 — IC50 (CHO-K1; MTT; 72 h): 7.9 µM
Fc1cccc(Cl)c1-c1nc2ccccc2[nH]1 — IC50 (human Rhabdomyosarcoma cell; MTT; 48 h): > 100 µM
COc1cc([C@@H]2c3cc4c(cc3[C@@H](O[C@@H]3O[C@@H]5CO[C@@H](C)O[C@H]5[C@H](O)[C@H]3O)[C@H]3COC(=O)[C@H]23)OCO4)cc(OC)c1O — IC50 (SMMC-7721; MTT; 48 h): 8.12 µM
COc1ccccc1CCNCC(O)COc1cccc2[nH]c3ccccc3c12 (stereo not shown) — IC50 (NCI-H1299; CCK-8; 72 h): 15.2 µM
Clc1ccc(-c2nc3ccccc3[nH]2)cc1Cl — IC50 (human Rhabdomyosarcoma cell; MTT; 48 h): 10.4 µM
